In ChEMBL document CHEMBL1140069, “In vitro antifungal activity of polyfunctionalized 2-(hetero)arylquinolines prepared through imino Diels-Alder reactions” (2008):
≈ marks a conversion by molar mass, not a printed value.

Tests used:
Format in all cases: functional
Aspergillus flavus = assay: Antifungal activity against Aspergillus flavus ATCC 9170 after 48 hrs by broth microdilution technique; conditions: ATCC 9170, 48 h
In short: (§1)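 CLSI broth microdilution: M-27 A2 for yeasts and M-38 A for filamentous fungi. Medium is RPMI-1640 buffered to pH 7.0 with MOPS. Compound is diluted twofold from 250 to 0.98, final DMSO ≤2%. Inoculum is 1–5 × 10³ CFU/mL. Plates are incubated at 35 °C in a moist, dark chamber and read visually at 48 h. MIC100 is the lowest concentration giving total growth inhibition versus drug-free control.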

Aspergillus niger = assay: Antifungal activity against Aspergillus niger ATCC 9029 after 48 hrs by broth microdilution technique; conditions: ATCC 9029, 48 h; in short: as §1
Nannizzia gypsea = assay: Antifungal activity against Microsporum gypseum C115 after 48 hrs by broth microdilution technique; in short: as §1
Trichophyton rubrum = assay: Antifungal activity against Trichophyton rubrum C110 after 48 hrs by broth microdilution technique; conditions: read-out: MIC; in short: as §1
[1] = tested on: Trichophyton mentagrophytes; assay: Antifungal activity against Trichophyton mentagrophytes ATCC 9972 after 48 hrs by broth microdilution technique; conditions: ATCC 9972, 48 h; in short: as §1
Candida albicans = assay: Antifungal activity against Candida albicans ATCC 10231 after 48 hrs by broth microdilution technique; conditions: ATCC 10231, 48 h; in short: as §1
Saccharomyces cerevisiae = assay: Antifungal activity against Saccharomyces cerevisiae ATCC 9763 after 48 hrs by broth microdilution technique; conditions: ATCC 9763, 48 h; in short: as §1
Cryptococcus neoformans = assay: Antifungal activity against Cryptococcus neoformans ATCC 32264 after 48 hrs by broth microdilution technique; conditions: ATCC 32264, 48 h; in short: as §1
Aspergillus fumigatus = assay: Antifungal activity against Aspergillus fumigatus ATTC 26934 after 48 hrs by broth microdilution technique; in short: as §1

Structure (SMILES)	MIC (Aspergillus flavus)	MIC (Aspergillus niger)	MIC (Nannizzia gypsea)	MIC (Trichophyton rubrum)	MIC [1]	MIC (Candida albicans)	MIC (Saccharomyces cerevisiae)	MIC (Cryptococcus neoformans)	MIC (Aspergillus fumigatus)
Cc1ccc([N+](=O)[O-])c2c(C)cc(-c3ccncc3)nc12	> 250 µg/mL	> 250 µg/mL	> 250 µg/mL	> 250 µg/mL	> 250 µg/mL	> 250 µg/mL	> 250 µg/mL	> 250 µg/mL	> 250 µg/mL
COc1ccc2nc(-c3cccs3)ccc2c1	> 250 µg/mL	> 250 µg/mL	> 250 µg/mL	> 250 µg/mL	> 250 µg/mL	> 250 µg/mL	> 250 µg/mL	> 250 µg/mL	> 250 µg/mL
Oc1ccc2nc(-c3ccccc3)ccc2c1	> 250 µg/mL	> 250 µg/mL	125 µg/mL (≈ 565 µM)	125 µg/mL (≈ 565 µM)	250 µg/mL (≈ 1130 µM)	> 250 µg/mL	> 250 µg/mL	> 250 µg/mL	> 250 µg/mL
COc1ccc2nc(-c3ccco3)ccc2c1	> 250 µg/mL	> 250 µg/mL	125 µg/mL (≈ 555 µM)	125 µg/mL (≈ 555 µM)	125 µg/mL (≈ 555 µM)	> 250 µg/mL	> 250 µg/mL	> 250 µg/mL	> 250 µg/mL
Cc1ccc2nc(-c3ccccc3)ccc2c1	> 250 µg/mL	> 250 µg/mL	250 µg/mL (≈ 1140 µM)	250 µg/mL (≈ 1140 µM)	250 µg/mL (≈ 1140 µM)	> 250 µg/mL	> 250 µg/mL	250 µg/mL (≈ 1140 µM)	> 250 µg/mL
Cc1cc(-c2ccncc2)nc2c(C(C)C)ccc([N+](=O)[O-])c12	> 250 µg/mL	> 250 µg/mL	> 250 µg/mL	> 250 µg/mL	> 250 µg/mL	> 250 µg/mL	> 250 µg/mL	> 250 µg/mL	> 250 µg/mL
Clc1ccc2nc(-c3ccccc3)ccc2c1	> 250 µg/mL	> 250 µg/mL	> 250 µg/mL	> 250 µg/mL	> 250 µg/mL	> 250 µg/mL	> 250 µg/mL	> 250 µg/mL	> 250 µg/mL
O=[N+]([O-])c1cccc(-c2ccc3cc(F)ccc3n2)c1	> 250 µg/mL	> 250 µg/mL	> 250 µg/mL	> 250 µg/mL	> 250 µg/mL	> 250 µg/mL	> 250 µg/mL	> 250 µg/mL	> 250 µg/mL
c1ccc2nc(-c3ccc4c(c3)OCO4)ccc2c1	> 250 µg/mL	> 250 µg/mL	> 250 µg/mL	> 250 µg/mL	> 250 µg/mL	> 250 µg/mL	> 250 µg/mL	> 250 µg/mL	> 250 µg/mL
Fc1ccc2nc(-c3ccccc3)ccc2c1	> 250 µg/mL	> 250 µg/mL	250 µg/mL (≈ 1120 µM)	250 µg/mL (≈ 1120 µM)	250 µg/mL (≈ 1120 µM)	> 250 µg/mL	> 250 µg/mL	> 250 µg/mL	> 250 µg/mL
CCc1ccc2nc(-c3ccccc3)ccc2c1	> 250 µg/mL	> 250 µg/mL	250 µg/mL (≈ 1070 µM)	250 µg/mL (≈ 1070 µM)	250 µg/mL (≈ 1070 µM)	> 250 µg/mL	> 250 µg/mL	> 250 µg/mL	> 250 µg/mL
Cc1cc(C)c2ccc(-c3ccccc3)nc2c1	> 250 µg/mL	> 250 µg/mL	> 250 µg/mL	> 250 µg/mL	> 250 µg/mL	> 250 µg/mL	> 250 µg/mL	> 250 µg/mL	> 250 µg/mL
Cc1cc(-c2ccccc2)nc2ccccc12	> 250 µg/mL	> 250 µg/mL	12.5 µg/mL (≈ 57 µM)	25 µg/mL (≈ 114 µM)	12.5 µg/mL (≈ 57 µM)	> 250 µg/mL	> 250 µg/mL	250 µg/mL (≈ 1140 µM)	> 250 µg/mL
COc1ccc2nc(-c3ccc4c(c3)OCO4)ccc2c1	> 250 µg/mL	> 250 µg/mL	> 250 µg/mL	> 250 µg/mL	> 250 µg/mL	> 250 µg/mL	> 250 µg/mL	> 250 µg/mL	> 250 µg/mL
Clc1ccc2nc(-c3ccco3)ccc2c1	> 250 µg/mL	> 250 µg/mL	> 250 µg/mL	> 250 µg/mL	> 250 µg/mL	> 250 µg/mL	> 250 µg/mL	> 250 µg/mL	> 250 µg/mL
Cc1cc(-c2cccnc2)nc2ccc(Br)cc12	> 250 µg/mL	> 250 µg/mL	12.5 µg/mL (≈ 41.8 µM)	12.5 µg/mL (≈ 41.8 µM)	12.5 µg/mL (≈ 41.8 µM)	> 250 µg/mL	> 250 µg/mL	250 µg/mL (≈ 836 µM)	> 250 µg/mL
Clc1ccc2nc(-c3cccs3)ccc2c1	> 250 µg/mL	> 250 µg/mL	> 250 µg/mL	> 250 µg/mL	> 250 µg/mL	> 250 µg/mL	> 250 µg/mL	> 250 µg/mL	> 250 µg/mL
CCc1cccc2c(C)cc(-c3ccncc3)nc12	> 250 µg/mL	> 250 µg/mL	> 250 µg/mL	> 250 µg/mL	> 250 µg/mL	> 250 µg/mL	> 250 µg/mL	> 250 µg/mL	> 250 µg/mL
O=[N+]([O-])c1cccc(-c2ccc3cc(Cl)ccc3n2)c1	> 250 µg/mL	> 250 µg/mL	> 250 µg/mL	> 250 µg/mL	> 250 µg/mL	> 250 µg/mL	> 250 µg/mL	> 250 µg/mL	> 250 µg/mL
CCc1ccc2ccc(-c3ccc4c(c3)OCO4)nc2c1	> 250 µg/mL	> 250 µg/mL	> 250 µg/mL	> 250 µg/mL	> 250 µg/mL	> 250 µg/mL	> 250 µg/mL	> 250 µg/mL	> 250 µg/mL
Nc1cccc(-c2ccc3cc(Cl)ccc3n2)c1	> 250 µg/mL	> 250 µg/mL	125 µg/mL (≈ 491 µM)	125 µg/mL (≈ 491 µM)	125 µg/mL (≈ 491 µM)	> 250 µg/mL	> 250 µg/mL	> 250 µg/mL	> 250 µg/mL
Cc1ccc2nc(-c3ccc4c(c3)OCO4)ccc2c1	> 250 µg/mL	> 250 µg/mL	> 250 µg/mL	> 250 µg/mL	> 250 µg/mL	> 250 µg/mL	> 250 µg/mL	> 250 µg/mL	> 250 µg/mL
c1ccc(-c2ccc3cc4c(cc3n2)OCO4)cc1	> 250 µg/mL	> 250 µg/mL	250 µg/mL (≈ 1000 µM)	250 µg/mL (≈ 1000 µM)	250 µg/mL (≈ 1000 µM)	> 250 µg/mL	> 250 µg/mL	125 µg/mL (≈ 501 µM)	> 250 µg/mL
COc1cc(OC)c2nc(-c3ccc4c(c3)OCO4)ccc2c1	> 250 µg/mL	> 250 µg/mL	> 250 µg/mL	> 250 µg/mL	> 250 µg/mL	> 250 µg/mL	> 250 µg/mL	> 250 µg/mL	> 250 µg/mL
CCc1ccc2nc(-c3cccc([N+](=O)[O-])c3)ccc2c1	> 250 µg/mL	> 250 µg/mL	> 250 µg/mL	> 250 µg/mL	> 250 µg/mL	> 250 µg/mL	> 250 µg/mL	> 250 µg/mL	> 250 µg/mL
O=[N+]([O-])c1ccc2nc(-c3ccccc3)ccc2c1	> 250 µg/mL	> 250 µg/mL	> 250 µg/mL	> 250 µg/mL	> 250 µg/mL	> 250 µg/mL	> 250 µg/mL	> 250 µg/mL	> 250 µg/mL
